ChEMBL document CHEMBL1146343, “Synthesis and activity of Combretastatin A-4 analogues: 1,2,3-thiadiazoles as potent antitumor agents” (Bioorg Med Chem Lett, 2007)
The source made the active and inactive calls. The rule behind the calls is not given here.

What was measured:
HL-60 = experiment: Antiproliferative activity against human HL60 cells; type: functional, cell-based
How it was run: (§1)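 Antiproliferative testing against human HL-60 myeloid leukemia, HCT-116 colon adenocarcinoma and HMEC-1 microvascular endothelial cells; each experiment run independently at least three times, values given with SD.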

HCT-116 = experiment: Antiproliferative activity against human HCT116 cells; type: functional, cell-based; how it was run: as §1
[1] = Antiproliferative activity against human HMEC1 cells; type: cell-based; conditions: HMEC-1; how it was run: as §1
[2] = Cell cycle arrest in HMEC1 cells assessed as accumulation at G1 phase at 50 nM after 24 hrs by flow cytometry assay relative to control; type: functional, cell-based; conditions: Homo sapiens, HMEC-1
How it was run: (§2)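 HMEC-1 cells treated 24 h at 6.25–100 nM, then cell cycle distribution (G1, G2/M, S percentages) determined by flow cytometry using standard propidium iodide staining; untreated cells as control.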

[3] = Cell cycle arrest in HMEC1 cells assessed as accumulation at G2/M phase at 50 nM after 24 hrs by flow cytometry assay relative to control; type: functional, cell-based; conditions: Homo sapiens, HMEC-1; how it was run: as §2
[4] = Cell cycle arrest in HMEC1 cells assessed as accumulation at S phase at 12.5 nM after 24 hrs by flow cytometry assay relative to control; type: functional, cell-based; conditions: Homo sapiens, HMEC-1; how it was run: as §2
Tubulin = experiment: Inhibition of tubulin polymerization; type: protein-complex assay, Homo sapiens
Mus musculus [5] = experiment: Toxicity in mouse implanted with S180 cells at 10 mg/kg, ip after 7 days; type: organism-based, CCRF S-180; set-up: dose 10 mg/kg, route intraperitoneal; conditions: in vivo, 168 h
How it was run: (§3)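 S180 sarcoma-bearing mice given daily i.p. doses for 4–7 days, 10 mice per group with saline controls; body weight recorded at start and end, surviving mice counted at end of treatment.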

[6] = Cell cycle arrest in HMEC1 cells assessed as accumulation at G1 phase at 6.25 nM after 24 hrs by flow cytometry assay relative to control; type: functional, cell-based; conditions: Homo sapiens, HMEC-1; how it was run: as §2
[7] = Cell cycle arrest in HMEC1 cells assessed as accumulation at G1 phase at 12.5 nM after 24 hrs by flow cytometry assay relative to control; type: functional, cell-based; conditions: Homo sapiens, HMEC-1; how it was run: as §2
[8] = Cell cycle arrest in HMEC1 cells assessed as accumulation at G2/M phase at 12.5 nM after 24 hrs by flow cytometry assay relative to control; type: functional, cell-based; conditions: Homo sapiens, HMEC-1; how it was run: as §2
[9] = Cell cycle arrest in HMEC1 cells assessed as accumulation at G1 phase at 25 nM after 24 hrs by flow cytometry assay relative to control; type: functional, cell-based; conditions: Homo sapiens, HMEC-1; how it was run: as §2
[10] = Cell cycle arrest in HMEC1 cells assessed as accumulation at G1 phase at 100 nM after 24 hrs by flow cytometry assay relative to contro; type: functional, cell-based; conditions: Homo sapiens, HMEC-1; how it was run: as §2
[11] = Cell cycle arrest in HMEC1 cells assessed as accumulation at G2/M phase at 6.25 nM after 24 hrs by flow cytometry assay relative to control; type: functional, cell-based; conditions: Homo sapiens, HMEC-1; how it was run: as §2
CCRF S-180 [12] = experiment: Antitumor activity in mouse implanted with S180 cells at 10 mg/kg, ip after 7 days; type: functional; conditions: CCRF S-180, ip, 168 h, route intraperitoneal
How it was run: (§4)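 Mice bearing transplanted S180 sarcoma dosed i.p. daily for 4–7 days (10 per group, saline control group of 20); animals then euthanized, tumors excised and weighed; inhibition rate from tumor weight versus saline controls; significance p < 0.01.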

HMEC-1 [13] = experiment: Effect on alteration in morphology of HMEC1 cells at 1 uM after 30 mins; type: functional, cell-based; conditions: Homo sapiens
How it was run: (§5)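 HMEC-1 cells grown on slides, exposed 30 min at 1 μM, fixed in 3% formaldehyde, permeabilized with 0.1% Triton X-100, stained with primary antibody then Alexa488 secondary; nuclei counterstained with DAPI in mounting medium; imaged by confocal microscopy.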

Mus musculus [14] = experiment: Toxicity in mouse implanted with S180 cells at 40 mg/kg, ip after 5 days; type: organism-based, CCRF S-180; set-up: dose 40 mg/kg, route intraperitoneal; conditions: in vivo, 120 h; how it was run: as §3
[15] = Cell cycle arrest in HMEC1 cells assessed as accumulation at G2/M phase at 25 nM after 24 hrs by flow cytometry assay relative to control; type: functional, cell-based; conditions: Homo sapiens, HMEC-1; how it was run: as §2
[16] = Cell cycle arrest in HMEC1 cells assessed as accumulation at S phase at 50 nM after 24 hrs by flow cytometry assay relative to control; type: functional, cell-based; conditions: Homo sapiens, HMEC-1; how it was run: as §2
[17] = Cell cycle arrest in HMEC1 cells assessed as accumulation at G2/M phase at 100 nM after 24 hrs by flow cytometry assay relative to control; type: functional, cell-based; conditions: Homo sapiens, HMEC-1; how it was run: as §2
Mus musculus [18] = experiment: Effect on body weight in mouse implanted with S180 cells at 10 mg/kg, ip after 7 days; type: functional, CCRF S-180; conditions: route intraperitoneal; how it was run: as §3
[19] = Cell cycle arrest in HMEC1 cells assessed as accumulation at S phase at 100 nM after 24 hrs by flow cytometry assay relative to control; type: functional, cell-based; conditions: Homo sapiens, HMEC-1; how it was run: as §2
[20] = Cell cycle arrest in HMEC1 cells assessed as accumulation at S phase at 6.25 nM after 24 hrs by flow cytometry assay relative to control; type: functional, cell-based; conditions: Homo sapiens, HMEC-1; how it was run: as §2
HMEC-1 [21] = experiment: Disruption of cytoskeleton in HMEC1 cells at 1 uM after 30 mins; type: functional, cell-based; conditions: Homo sapiens; how it was run: as §5
[22] = Cell cycle arrest in HMEC1 cells assessed as accumulation at S phase at 25 nM after 24 hrs by flow cytometry assay relative to control; type: functional, cell-based; conditions: Homo sapiens, HMEC-1; how it was run: as §2
Mus musculus [23] = experiment: Effect on body weight in mouse implanted with S180 cells at 40 mg/kg, ip after 5 days; type: functional, CCRF S-180; conditions: route intraperitoneal; how it was run: as §3
CCRF S-180 [24] = experiment: Antitumor activity in mouse implanted with S180 cells at 40 mg/kg, ip after 5 days; type: functional; conditions: CCRF S-180, ip, 120 h, route intraperitoneal; how it was run: as §4
CCRF S-180 [25] = experiment: Antitumor activity in mouse implanted with S180 cells at 50 mg/kg, ip after 2 days; type: functional; conditions: CCRF S-180, ip, 48 h, route intraperitoneal
How it was run: (§6)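 Mouse S180 sarcoma transplant model; drug given i.p. daily, with an NS-treated control group (n = 20) and 10 mice per treated group. At the end, animals were euthanized and tumors excised and weighed. Inhibition rate is relative to the control. Body weight and surviving mouse numbers were recorded at the start and end. Significance was set at p < 0.01.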

Mus musculus [26] = experiment: Effect on body weight in mouse implanted with S180 cells at 50 mg/kg, ip after 2 days; type: functional, CCRF S-180; conditions: route intraperitoneal; how it was run: as §6
Mus musculus [27] = experiment: Toxicity in mouse implanted with S180 cells at 50 mg/kg, ip after 2 days; type: organism-based, CCRF S-180; set-up: dose 50 mg/kg, route intraperitoneal; conditions: in vivo, 48 h; how it was run: as §6
Mus musculus [28] = experiment: Toxicity in mouse implanted with S180 cells at 20 mg/kg, ip after 1 day; type: organism-based, CCRF S-180; set-up: dose 20 mg/kg, route intraperitoneal; conditions: in vivo, 24 h
How it was run: (§7)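 S180 sarcoma-bearing mice, 10 per group, given i.p. doses of 10 or 20 mg/kg; survival followed after 1 day.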

Mus musculus [29] = experiment: Toxicity in mouse implanted with S180 cells at 10 mg/kg, ip after 1 day; type: organism-based, CCRF S-180; set-up: dose 10 mg/kg, route intraperitoneal; conditions: in vivo, 24 h; how it was run: as §7

COc1cc(-c2snnc2-c2ccc(Cl)cc2)cc(OC)c1OC
IC50 (HL-60): > 1000 nM | IC50 (HCT-116): > 1000 nM | IC50 [1]: > 1000 nM

COc1ccc(-c2snnc2-c2cc(OC)c(OC)c(OC)c2)cc1
Activity [2]: 11% | Activity [3]: 78% | Activity [4]: 33% | IC50 (Tubulin): 860 nM | Activity (Mus musculus [5]): Non-toxic | Activity [6]: 55% | Activity [7]: 39% | Activity [8]: 28% | Activity [9]: 34% | Activity [10]: 4% | IC50 (HL-60): 14.5 nM | Activity [11]: 14% | inhibition in vivo at 10 mg/kg (CCRF S-180 [12]): 30.2% | Activity (HMEC-1 [13]): Active | Activity (Mus musculus [14]): Non-toxic | Activity [15]: 40% | IC50 (HCT-116): 25 nM | Activity [16]: 11% | Activity [17]: 87% | Activity (Mus musculus [18]): 23.6 g | Activity [19]: 9% | Activity [20]: 31% | Activity (HMEC-1 [21]): Active | Activity [22]: 27% | Activity (Mus musculus [23]): 18.3 g | IC50 [1]: 24.6 nM | inhibition in vivo at 40 mg/kg (CCRF S-180 [24]): 81%

O=c1[nH]cc(F)c(=O)[nH]1 [FLUOROURACIL]
inhibition in vivo at 50 mg/kg (CCRF S-180 [25]): 80.4% | Activity (Mus musculus [26]): 23 g | Activity (Mus musculus [27]): Non-toxic

COc1ccc(-c2nnsc2-c2cc(OC)c(OC)c(OC)c2)cc1O
IC50 (Tubulin): 860 nM | IC50 (HL-60): 40.9 nM | IC50 (HCT-116): 70.4 nM | IC50 [1]: 41 nM

COc1cc(-c2nnsc2-c2ccc(F)cc2)cc(OC)c1OC
IC50 (HCT-116): > 1000 nM | IC50 [1]: > 1000 nM

COc1cc(-c2snnc2-c2ccc3c(c2)OCO3)cc(OC)c1OC
IC50 (HL-60): > 1000 nM | IC50 (HCT-116): > 1000 nM | IC50 [1]: > 1000 nM

COc1ccc(-c2snnc2-c2cc(OC)c(OC)c(OC)c2)cc1N
IC50 (Tubulin): 680 nM | Activity (Mus musculus [28]): Toxic | IC50 (HL-60): 1.8 nM | Activity (Mus musculus [29]): Toxic | Activity (HMEC-1 [13]): Active | IC50 (HCT-116): 3.7 nM | Activity (HMEC-1 [21]): Active | IC50 [1]: 2.5 nM

COc1ccc(-c2nnsc2-c2cc(OC)c(OC)c(OC)c2)cc1
IC50 (HL-60): 537 nM | IC50 (HCT-116): 616 nM | IC50 [1]: > 1000 nM

COc1ccc(-c2nnsc2-c2cc(OC)c(OC)c(OC)c2)cc1[N+](=O)[O-]
IC50 (HL-60): > 1000 nM | IC50 (HCT-116): > 1000 nM | IC50 [1]: > 1000 nM

COc1cc(-c2snnc2-c2ccc(F)cc2)cc(OC)c1OC
IC50 (HL-60): > 1000 nM | IC50 (HCT-116): > 1000 nM | IC50 [1]: > 1000 nM
